Data taken from PubChem BioAssay AID1515 (The Scripps Research Institute Molecular Screening Center, 2009).
Among all 220,000 compounds or so, about 440 (0.2%) were called active. This is one part of a sample in which actives are shown more often than they occur. Values without a mark were called inactive.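 The calls were made as follows: active = inhibition above the campaign mean of all tested compounds plus 3 SD (cut at about 14% in these data); inactive = the rest.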

The molecules below were run against Serine hydrolase RBBP9 (Homo sapiens) (UniProt O75884) (assay: blockers of RBBP9 serine hydrolase labeling – biochemical, fluorescence polarization, FP-Rh probe, HTS, primary screen (AID 1515;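 also: plate controls were DMSO wells with RBBP9 for no effect and wells lacking RBBP9 protein for full effect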)). Settings: recombinant RBBP9, FP-Rh probe fluorescence polarization; at 7.94 µM; active compounds read high.
Chain of Serine hydrolase RBBP9 (Homo sapiens) (O75884 whole entry, looked up): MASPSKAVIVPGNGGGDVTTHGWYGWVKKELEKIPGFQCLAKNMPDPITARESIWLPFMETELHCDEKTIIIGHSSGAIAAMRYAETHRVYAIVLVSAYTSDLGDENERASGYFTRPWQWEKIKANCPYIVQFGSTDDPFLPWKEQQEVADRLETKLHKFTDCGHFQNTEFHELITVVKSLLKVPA
Procedure, shortened: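 Controls: DMSO-treated enzyme wells and wells lacking RBBP9 | Material: RBBP9 protein | Technique: Fluorescence polarization | Replication: Single well per compound, no replicates | Buffer or medium: Tris-NaCl-Pluronic buffer, pH 8.0 | Timing: 30 min compound preincubation, 45 min probe labeling, 25 °C | Read-out basis: Percent inhibition from mP, scaled between DMSO and no-protein wells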

Compound | inhibition
CN1CCN(CC(=O)Nc2cccc([N+](=O)[O-])c2)CC1 | 7.61%
Cc1cc(NC(=O)CSc2nccn2-c2ccc([N+](=O)[O-])cc2)no1 | -5.53%
CC(C)(C)C1CCC(OC(=O)CCC(=O)Nc2ccccc2)CC1 (centres undefined) | -0.76%
CCCCCc1nnc(NC(=O)c2ccc(=O)n(C)n2)s1 | -7.4%
C=CCn1c(COc2ccccc2F)nnc1SCC(=O)N1CC(=O)Nc2ccccc21 | -3.31%
O=C(O)c1ccccc1-c1ccccc1C(=O)Nc1nccs1 | -2.01%
CC(C)N(Cc1nc(-c2ccc3c(c2)OCO3)no1)CC1CCC(=O)N1 (centres undefined) | -10.1%
O=C(c1c(Cl)cccc1Cl)N1CCN(c2cccc3[nH]ccc23)CC1 | -7.2%
CCOC(=O)C1=C(CC)OC(N)=C(C#N)C1c1ccc(F)cc1F (centres undefined) | -1.24%
C=CCN(CC=C)CCOc1ccccc1[N+](=O)[O-] | -6.95%
COC(=O)Cc1ccc(NC(=S)NCc2ccco2)cc1 | -2.67%
Cc1ccc(-c2cc(C(=O)NCC3CCCO3)c3ccccc3n2)o1 (centres undefined) | -0.54%
Cc1cc(CO)nn1-c1ccc([N+](=O)[O-])cc1 | -1.67%
CN1CCN(C(c2cc3cc4c(cc3[nH]c2=O)OCCO4)c2nnnn2C2CCCC2)CC1 (centres undefined) | -9.4%
CS(=O)(=O)c1ccc(Cl)c(NC(=O)Nc2ccccc2)c1 | -8.09%
Cc1cccc(-c2nc3c(c(SCC(=O)N4CCOCC4)n2)CCCC3)c1 | 11.1%
Cc1ccc(C(O)P(=O)(OC(C)C)c2ccc(N(C)C)cc2)cc1 (centres undefined) | -1.11%
CCOc1ccccc1N(CC(=O)NC1CCCCC1)C(=O)CCCC(=O)Nc1ccccn1 | -3.56%
COc1cccc(NC(=O)NCc2ccc(F)cc2)c1 | -0.62%
COc1cc(NC(=S)NCc2ccc(S(N)(=O)=O)cc2)cc(OC)c1 | 1.34%

Compound | inhibition
Cc1c(NC(=O)CN2C(=O)C(=O)N(Cc3ccccc3)C2=O)c(=O)n(-c2ccccc2)n1C | -6.97%
CCN(CC)C(=O)N1CCN(C(=O)c2ccc(C)cn2)CC1 | 18.9% (active)
CCC(=O)c1ccc(OCC(O)CN2CC(C)OC(C)C2)cc1 (centres undefined) | -8.04%
O=C1CC(c2ccccc2)=NN1c1ccc([N+](=O)[O-])cc1 | -12.2%
Cc1ccnc(N2C(=O)c3ccccc3C2Nc2ccc3c(c2)OCCO3)c1 (centres undefined) | 5.23%
Cc1ccc(S(=O)(=O)/N=C(\CN2CCOCC2)N2CCOCC2)cc1 | 5.6%
COC(=O)CC(=O)N1CCN(c2ccc(Cl)c(Cl)c2)CC1 | 0.17%
O=C(NCC1CCCO1)C1CCN(C2CCN(C(=O)C3CCCCC3)CC2)CC1 (centres undefined) | -1.77%
Nn1c(Cc2cccc3ccccc23)nnc1SCC(=O)N1CC(=O)Nc2ccccc21 | 15.1% (active)
CCC(CC)c1nnc(NC(=O)/C=C/c2ccco2)s1 | -5.03%
O=[N+]([O-])c1ccc(N2CCN(c3ccc(O)cc3)CC2)c(Cl)c1 | -8.4%
COc1ccc(NC(=O)Nc2ccc3nsnc3c2)cc1 | -1.59%
O=C(O)Cc1sc(-c2ccc(C(=O)O)cc2)nc1-c1ccccc1 | -2.34%
CCN1CCc2nc(NC(=O)c3cc(F)c(F)cc3Cl)sc2C1 | -0.19%
O=C1C=CC(=O)N1c1ccc(N2CCCCC2)cc1 | 14.7% (active)
CCc1ccccc1NC1c2ccccc2C(=O)N1c1cccnc1 (centres undefined) | 19.1% (active)
COc1ccccc1P(=O)(c1ccccc1)c1ccccc1NC(C)=O (centres undefined) | 4.53%
CCC(=O)c1ccc(OCC(O)CN2CCN(c3cccc(C(F)(F)F)c3)CC2)cc1 (centres undefined) | 17.3% (active)
CCSc1ccccc1C(=O)Nc1ccc2c(c1)OCO2 | -7.81%
CCOC(=O)CCCNC(=O)COC(=O)/C=C/c1ccc2c(c1)OCO2 | 6.07%

Compound | inhibition
CN(C)c1nnnn1-c1ccc(Cl)cc1 | 3.3%
O=c1[nH]n(-c2ccc([N+](=O)[O-])cc2)c(=O)c2ccccc12 | 15.9% (active)
COc1ccc2c(c1)CC[C@@H]1[C@@H]2CC[C@]2(C)C(=O)CC[C@@H]12 | -1.04%
COc1ccc(-c2noc(CN(C)S(=O)(=O)c3ccc(C)cc3)n2)cc1 | -9.12%
Cc1onc(-c2ccccc2Cl)c1C(=O)OCC(=O)c1ccccc1 | -7.59%
CCCc1nc2oc3c(OCC)ncnc3c2c2c1COC(C)(C)C2 | -0.01%
O=C(CSc1nc2ccccc2s1)Nc1ccc(C(=O)O)cc1 | -5.16%
CC(C)n1c(=S)[nH]c2cc(C(F)(F)F)ccc21 | -5.5%
CCN(C(=O)Cc1nc(N)n[nH]1)C1(C(=O)Nc2ccccc2)CCCCC1 | 4.99%
Cc1ccc(C(=O)N2CCN(S(=O)(=O)N3CCOCC3)CC2)cc1 | 0.85%
O=C(CCCC(=O)N(CC(=O)NC1CCCC1)Cc1ccccc1Cl)Nc1ccccn1 | 16.9% (active)
CCOc1ccc2nc(NCCNC(=O)C(C)(C)C)c(C)cc2c1 | -3.3%
COc1ccc(-c2nnn(Cc3nc(N)nc(N4CCCCC4)n3)n2)cc1 | -9.6%
COC(=O)c1ccc(C2C3=C(Nc4nnnn42)c2ccccc2OC3)cc1 (centres undefined) | -9.06%
COc1ccc(C(C[N+](=O)[O-])n2nc(C)cc2C)cc1 (centres undefined) | -13.8%
CC1(C)CC(=O)C2=C(C1)N=C1SCCC(=O)N1C2c1ccc(C(F)(F)F)cc1 (centres undefined) | -1.93%
CN(C)c1ccc(C=NCCc2ccc(S(N)(=O)=O)cc2)cc1 | -3.47%
CC(=O)c1ccc(NC(=O)c2ccc3c(Cl)c4c(nc3c2)CCCC4)cc1 | -3.32%
COC(=O)COc1ccc(C2NC(=O)NC(C)=C2C(=O)NCc2ccccc2)cc1OC (centres undefined) | -2.89%
